Results on 35 compounds are retold here after ChEMBL document CHEMBL1145139, “Synthesis and pharmacological evaluation of 1-oxo-2-(3-piperidyl)-1,2,3,4- tetrahydroisoquinolines and related analogues as a new class of specific bradycardic agents possessing I(f) channel inhibitory activity” (2003).

What all share (assay type): functional
The species entered for one experiment is Cavia porcellus. Nature of the experiment: In vitro bradycardiac activity on isolated right atrium of guinea pig. The following applies: Cardiac atrium. The essentials: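 Male Hartley guinea pigs (250–400 g); spontaneously beating right atria in Tyrode's solution at 37 °C, 95% O2/5% CO2, 1 g tension, 90 min equilibration. Compound added cumulatively at 45 min intervals; beat rate counted from isometric contraction. Value = concentration giving 30% reduction from initial spontaneous rate; mean ± SEM, three to six experiments.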

Experiment [1] relates to Rattus norvegicus. Description: In vivo effect on heart rate of anesthetized rats following 3 mg/kg i.v. The note with it: route intravenous. The essentials: (§1)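 Male Wister rats (270–350 g), anesthetized (pentobarbital ip per methods; urethane per text). Compound at 3 mg/kg (salt form) in aqueous solution or saline, iv via jugular vein catheter. HR taken from the blood-pressure pulse wave; MBP = DBP + (SBP−DBP)/3. Maximal percent change from initial value; mean ± SEM, three to four experiments.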

For experiment [2], the system named is Rattus norvegicus. Description: In vivo effect on mean blood pressure of anesthetized rats following 3 mg/kg i.v. The following applies: route intravenous. An outline of the steps:
as §1

A word on the EC30: it is the point of the concentration-response curve where the effect stands at 30%. For the compound `COc1cc2c(cc1OC)C(=O)N([C@@H]1CCCN(CCCOc3ccc4c(c3)OCO4)C1)CC2.Cl`, the EC30 in the experiment listed under Cavia porcellus was 79 nM. In addition, the Change with Rattus norvegicus [1] is -55%; in the experiment on Rattus norvegicus [2] it was -13%.

In turn, `COc1cc2c(cc1OC)C(=O)N([C@H]1CCCN(CCCOc3ccc4c(c3)OCO4)C1)CC2.Cl` came in with an EC30 in the experiment listed under Cavia porcellus of 68 nM. Further, the results for the Change in the experiment on Rattus norvegicus [1] and in the experiment on Rattus norvegicus [2] were -53% and -23%, respectively.

In the experiment filed under Cavia porcellus, `COc1ccc(C(=O)N(C)C2CCCN(CCCOc3ccc4c(c3)OCO4)C2)cc1OC` (stereo not given) showed a concentration for an effect of 30% (EC30) of 3500 nM.

The compound `COC(=O)c1ccc(OCCCN2CCCC(N3CCc4cc(OC)c(OC)cc4C3=O)C2)cc1.Cl` (stereo not given) had a concentration for an effect of 30% (EC30) in the experiment listed under Cavia porcellus of 110 nM. Besides, the Change is given as -30% in the experiment with Rattus norvegicus [1] and -2.3% in the experiment on Rattus norvegicus [2].

In the experiment filed under Cavia porcellus, `COc1cc2c(cc1OC)C(=O)N(C1CCCN(CCCOc3ccc(F)cc3)C1)CC2.Cl` (stereo not given) showed an EC30 of 240 nM. Further, the Change in the experiment on Rattus norvegicus [1] was -39%; with Rattus norvegicus [2], -17%.

For the compound `COc1cc2c(cc1OC)C(=O)N(C1CCCN(CCCOc3ccc(Cl)cc3)C1)CC2.Cl` (stereo not given), it took 350 nM to reach the 30% level in the experiment listed under Cavia porcellus (EC30). The Change is on record as -32% with Rattus norvegicus [1] and -12% in the experiment with Rattus norvegicus [2].

Compound `COc1ccc(OCCCN2CCCC(N3CCc4cc(OC)c(OC)cc4C3=O)C2)cc1OC.Cl` (stereo not given) displayed a 30% effect concentration (EC30) in the experiment filed under Cavia porcellus of 110 nM. For the same compound, the Change in the experiment on Rattus norvegicus [1] is -56%; in the experiment with Rattus norvegicus [2], -18%.

In turn, `COc1cc2[nH]c(=O)n(C3CCCN(CCCOc4ccc5c(c4)OCO5)C3)c(=O)c2cc1OC` (stereo not given) yielded an EC30 in the experiment filed under Cavia porcellus of 920 nM.

In the case of `COc1cc2c(cc1OC)C(=O)N(C1CCCN(CCCOc3ccc(C)cc3)C1)CC2.Cl` (stereo not given), the EC30 in the experiment listed under Cavia porcellus was 140 nM. Besides, the Change in the experiment with Rattus norvegicus [1] was -37%; in the experiment with Rattus norvegicus [2], -12%.

For the compound `COc1cc2c(cc1OC)C(=O)N(C1CCCN(CCCOc3ccc(O)cc3)C1)CC2` (stereo not given), it took 890 nM to reach the 30% level in the experiment listed under Cavia porcellus (EC30).

`COc1cc2c(cc1OC)C(=O)N(C1CCCN(CCCOc3ccc(OCc4ccccc4)cc3)C1)CC2` (stereo not given) registered a 30% effect concentration (EC30) in the experiment listed under Cavia porcellus of 1300 nM.

Compound `COc1cc2c(cc1OC)C(=O)N(C1CCCN(CCCOc3ccc(NC(C)=O)cc3)C1)CC2` (stereo not given) yielded a 30% effect concentration (EC30) in the experiment filed under Cavia porcellus of 760 nM.

For `COc1cc2c(cc1OC)C(=O)N(C1CCCN(CCCOc3cc(OC)c(OC)c(OC)c3)C1)CC2` (stereo not given), the concentration for an effect of 30% (EC30) in the experiment listed under Cavia porcellus came to 1600 nM.

Compound `COc1cc2c(cc1OC)C(=O)N(C1CCCN(CCCOc3ccc([N+](=O)[O-])cc3)C1)CC2.Cl` (stereo not given) showed an EC30 in the experiment filed under Cavia porcellus of 270 nM. For the same compound, the Change is -5.6% in the experiment with Rattus norvegicus [1] and 41% in the experiment on Rattus norvegicus [2].

Take `COc1cc2c(cc1OC)C(=O)N(C1CCCN(CCCOc3ccc4c(c3)CCC4)C1)CC2` (stereo not given): in the experiment listed under Cavia porcellus, the EC30 was 890 nM.

Turning to `COc1cc2ncn(C3CCCN(CCCOc4ccc5c(c4)OCO5)C3)c(=O)c2cc1OC.Cl` (stereo not given), in the experiment listed under Cavia porcellus, the concentration for an effect of 30% (EC30) was found to be 260 nM. In addition, the Change in the experiment with Rattus norvegicus [1] is recorded as -34%; with Rattus norvegicus [2] it was -20%.

In the experiment filed under Cavia porcellus, `COc1cccc(OCCCN2CCCC(N3CCc4cc(OC)c(OC)cc4C3=O)C2)c1.Cl` (stereo not given) gave a concentration for an effect of 30% (EC30) of 140 nM. The Change is -47% in the experiment with Rattus norvegicus [1] and -11% in the experiment on Rattus norvegicus [2].

`COc1cc2c(cc1OC)C(=O)N(C1CCCN(CCCOc3ccccc3OC)C1)CC2` (stereo not given) registered a concentration for an effect of 30% (EC30) in the experiment filed under Cavia porcellus of 390 nM.

Compound `COc1ccc(OCCCN2CCCC(N3CCc4cc(OC)c(OC)cc4C3=O)C2)cc1.Cl` (stereo not given) returned a concentration for an effect of 30% (EC30) in the experiment listed under Cavia porcellus of 99 nM. Moreover, the Change in the experiment with Rattus norvegicus [1] is -49%; in the experiment on Rattus norvegicus [2] it was -16%.

Regarding `COc1cc2c(cc1OC)C(=O)N(C1CCCN(CCCOc3ccc(OC(C)C)cc3)C1)CC2` (stereo not given), the concentration for an effect of 30% (EC30) in the experiment filed under Cavia porcellus was found to be 330 nM.

In the experiment filed under Cavia porcellus, `COc1cc2c(cc1OC)C(=O)N(C1CCCN(CCCOc3ccc(C#N)cc3)C1)CC2.Cl` (stereo not given) gave a concentration for an effect of 30% (EC30) of 240 nM. The figures for the Change in the experiment on Rattus norvegicus [1] and in the experiment on Rattus norvegicus [2] were -23% and -6.8%, respectively.

In the experiment listed under Cavia porcellus, `COc1ccc(C(=O)NC2CCCN(CCCOc3ccc4c(c3)OCO4)C2)cc1OC.Cl` (stereo not given) gave an EC30 of 420 nM. The Change in the experiment with Rattus norvegicus [1] is -29%; in the experiment with Rattus norvegicus [2], -11%.

On to `COc1cc2c(cc1OC)C(=O)N(C1CCCN(CCCOc3ccc(C(F)(F)F)cc3)C1)CC2` (stereo not given), for which the 30% effect concentration (EC30) in the experiment listed under Cavia porcellus was determined as 790 nM.

In the experiment listed under Cavia porcellus, `COc1cc2ccn(C3CCCN(CCCOc4ccc5c(c4)OCO5)C3)c(=O)c2cc1OC.Cl` (stereo not given) showed an EC30 of 200 nM. Moreover, the Change in the experiment on Rattus norvegicus [1] is reported as -26%; with Rattus norvegicus [2], 11%.

On to `COc1cc2c(cc1OC)C(=O)N(C1CCCN(CCCOc3ccccc3)C1)CC2.Cl` (stereo not given), for which the EC30 in the experiment filed under Cavia porcellus came out at 390 nM. The Change was -32% in the experiment with Rattus norvegicus [1] and 3.2% with Rattus norvegicus [2].

Regarding `COc1cc2c(cc1OC)C(=O)N(C1CCCN(CCCOc3ccc4c(c3)OCO4)C1)CC2.Cl` (stereo not given), in the experiment filed under Cavia porcellus, it took 67 nM to reach the 30% level (EC30). The Change in the experiment on Rattus norvegicus [1] is given as -48%; in the experiment with Rattus norvegicus [2], -14%.

With `COc1cc2c(cc1OC)C(=O)N(C1CCCN(CCCOc3ccc4[nH]ccc4c3)C1)CC2` (stereo not given), the 30% effect level in the experiment filed under Cavia porcellus (EC30) was put at 360 nM.

In turn, `COc1cc2c(cc1OC)C(=O)N(C1CCCN(CCCOc3ccc(C(N)=O)cc3)C1)CC2` (stereo not given) yielded an EC30 in the experiment filed under Cavia porcellus of 5700 nM.

For `COc1cc2c(cc1OC)CN(C1CCCN(CCCOc3ccc4c(c3)OCO4)C1)CC2.Cl` (stereo not given), the EC30 in the experiment listed under Cavia porcellus turned out to be 250 nM. The Change is given as -47% with Rattus norvegicus [1] and -7.1% in the experiment on Rattus norvegicus [2].

For the compound `COc1cc2c(cc1OC)C(=O)N(C1CCCN(CCCOc3ccc(Br)cc3)C1)CC2` (stereo not given), it took 470 nM to reach the 30% level in the experiment filed under Cavia porcellus (EC30).

As for `CCCOc1ccc(OCCCN2CCCC(N3CCc4cc(OC)c(OC)cc4C3=O)C2)cc1` (stereo not given), it took 270 nM to reach the 30% level in the experiment listed under Cavia porcellus (EC30).

`COc1cc2c(cc1OC)C(=O)N(C1CCCN(CCCOc3ccc(N)cc3)C1)CC2` (stereo not given): in the experiment filed under Cavia porcellus, it took 1600 nM to reach the 30% level (EC30).

For the compound `CCOc1ccc(OCCCN2CCCC(N3CCc4cc(OC)c(OC)cc4C3=O)C2)cc1.Cl` (stereo not given), in the experiment filed under Cavia porcellus, the 30% effect level (EC30) was put at 97 nM. The Change was -49% in the experiment with Rattus norvegicus [1] and -7.8% in the experiment on Rattus norvegicus [2].

As for `COc1cc2c(cc1OC)C(=O)N(C1CCCN(CCCOc3ccc4c(c3)OCCO4)C1)CC2.Cl` (stereo not given), the EC30 in the experiment filed under Cavia porcellus is 130 nM. Besides, the Change is listed as -44% in the experiment with Rattus norvegicus [1] and -12% in the experiment on Rattus norvegicus [2].

As to `COc1ccc(CCN(C)CCCN2CCc3cc(OC)c(OC)cc3CC2=O)cc1OC.Cl` [ZATEBRADINE HYDROCHLORIDE], the EC30 in the experiment filed under Cavia porcellus is 260 nM. Also, the figures for the Change in the experiment on Rattus norvegicus [1] and in the experiment on Rattus norvegicus [2] were -47% and 5.4%, respectively.
